According to ChEMBL document CHEMBL3124896, “Optimization of the lactam side chain of 7-azaindenoisoquinoline topoisomerase I inhibitors and mechanism of action studies in cancer cells” (2014):
One block for each compound: values may come before it. Active and inactive are the calls of the source. The calls are words filed in the database; no cut-off is given here.

Columns and labels:
[1] = biological target: T1, DNA topoisomerase 1 (Homo sapiens) (UniProt P11387); assay: Inhibition of human recombinant topoisomerase 1 using radiolabeled DNA as substrate after 20 mins by SDS-PAGE
T1 sequence (whole entry): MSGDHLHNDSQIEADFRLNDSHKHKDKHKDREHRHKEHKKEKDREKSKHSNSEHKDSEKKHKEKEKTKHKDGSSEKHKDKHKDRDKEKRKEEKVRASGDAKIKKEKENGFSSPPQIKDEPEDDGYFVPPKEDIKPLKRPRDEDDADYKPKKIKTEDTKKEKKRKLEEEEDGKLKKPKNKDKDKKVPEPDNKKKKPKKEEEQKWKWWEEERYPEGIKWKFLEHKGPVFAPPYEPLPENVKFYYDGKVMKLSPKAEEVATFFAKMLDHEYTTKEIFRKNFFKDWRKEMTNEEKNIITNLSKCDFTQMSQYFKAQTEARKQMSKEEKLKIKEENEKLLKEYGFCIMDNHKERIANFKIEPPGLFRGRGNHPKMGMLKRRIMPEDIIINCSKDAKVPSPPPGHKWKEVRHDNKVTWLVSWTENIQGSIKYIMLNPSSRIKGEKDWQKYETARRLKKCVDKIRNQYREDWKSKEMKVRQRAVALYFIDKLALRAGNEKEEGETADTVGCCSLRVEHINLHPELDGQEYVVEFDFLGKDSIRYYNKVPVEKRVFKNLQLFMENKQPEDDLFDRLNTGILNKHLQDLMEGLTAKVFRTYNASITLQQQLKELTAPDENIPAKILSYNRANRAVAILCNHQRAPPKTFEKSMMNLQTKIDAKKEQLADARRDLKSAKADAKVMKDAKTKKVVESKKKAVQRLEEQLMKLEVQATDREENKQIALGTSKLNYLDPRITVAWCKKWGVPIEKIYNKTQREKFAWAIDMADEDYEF
How it was run: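 A 117 bp oligonucleotide was 3′-end-labelled with [α-32P]dGTP by Klenow fill-in. Reactions were stopped with 0.5% SDS and run on 20% denaturing polyacrylamide gels. Cleavage bands were scored visually on a semiquantitative scale.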

DU-145 [2] = assay: Cytotoxicity against human DU145 cells by SRB assay; assay type: functional
UACC-62 = assay: Cytotoxicity against human UACC62 cells by SRB assay; assay type: functional
OVCAR-3 = assay: Cytotoxicity against human OVCAR3 cells by SRB assay; assay type: functional
SN12C = assay: Cytotoxicity against human SN12C cells by SRB assay; assay type: functional
HOP-62 = assay: Cytotoxicity against human HOP62 cells by SRB assay; assay type: functional
HCT-116 [3] = assay: Cytotoxicity against human HCT116 cells by SRB assay; assay type: functional
[4] = biological target: T1, DNA topoisomerase 1 (Homo sapiens); assay: Inhibition of human recombinant topoisomerase 1 using radiolabeled DNA as substrate at 0.1 to 100 uM after 20 mins by SDS-PAGE
How it was run: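 Baculovirus-purified human recombinant Top1 with ~2 nM of a 117 bp oligonucleotide, 3′-end-labeled with [α-32P]dGTP by Klenow fill-in. Drugs at 0.1, 1, 10, 100 μM; 25 °C, 20 min. Stopped with 0.5% SDS, run on 20% denaturing PAGE, phosphorimaged. Cleavage bands scored visually against camptothecin standard.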

MCF7 = assay: Cytotoxicity against human MCF7 cells by SRB assay; assay type: functional
SF-539 = assay: Cytotoxicity against human SF539 cells by SRB assay; assay type: functional
HCT-116 [5] = assay: Induction of DNA damage in human HCT116 cells assessed as induction of histone gamma-H2AX level at 1 uM after 1 hr by flow cytometry
HCT-116 [6] = assay: Cell cycle arrest in human HCT116 cells assessed as accumulation at G2 phase at 1 uM incubated for 1 hr followed by compound washout measured after 6 to 48 hrs by propidium iodide staining-based FACS analysis; assay type: functional
How it was run: (§1)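 HCT116 cells exposed to 1 μM drug for 1 h, then kept in drug-free medium for the stated times. Fixed cells were stained with propidium iodide and analysed by flow cytometry for DNA content histograms. Phase distributions were computed from the histograms.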

HCT-116 [7] = assay: Cell cycle arrest in human HCT116 cells at 1 uM incubated for 1 hr followed by compound washout measured up to 1 hr by propidium iodide staining-based FACS analysis; assay type: functional; how it was run: as §1
HCT-116 [8] = assay: Cell cycle arrest in human HCT116 cells at 1 uM after 1 hr by propidium iodide staining-based FACS analysis; assay type: functional; how it was run: as §1
[9] = Resistance ratio of GI50 for human mitoxantrone-resistant H460 cells to GI50 for human H460 cells; assay type: functional
How it was run: (§2)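 Relative resistance = GI50 in the resistant subline divided by GI50 in the parental line. Both GI50s came from 72 h continuous-exposure MTS growth assays, each based on at least two independent determinations.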

HCT-116 [10] = assay: Cytotoxicity against human HCT116 cells after 72 hrs by MTT assay; assay type: functional; details: HCT-116, 72 h
How it was run: (§3)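 Cells were seeded 24 h before dosing and exposed continuously for 72 h. Growth was read by colorimetric MTS assay and expressed relative to vehicle-treated controls set at 100. GI50 is the level giving 50% growth inhibition, from at least two independent determinations. HCT116 and siTop1 cells were kept in RPMI 1640/10% FBS with 100 μg/mL hygromycin; RC0.1 in RPMI 1640/10% FBS.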

[11] = biological target: T1, DNA topoisomerase 1 (Homo sapiens); assay: Inhibition of human recombinant topoisomerase 1 in human HCT116 cells assessed as DNA-protein cross linking at 1 uM after 1 hr; assay type: cell-based; details: HCT-116
How it was run: (§4)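 In HCT116 cells, Top1 cleavage complexes were quantified as DNA–protein cross-links by alkaline elution, plotting the fraction of DNA retained on the filter against time. Persistence was read 1 h after drug removal. The negative control was untreated cells given 30 Gy irradiation to create strand breaks.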

[12] = Cytotoxicity against vinblastine-resistant human KBV1 cells after 72 hrs by MTT assay; assay type: functional; details: KB-V1, 72 h; how it was run: as §3
[13] = Cytotoxicity against human RC0.1 cells after 72 hrs by MTT assay; assay type: functional; how it was run: as §3
[14] = biological target: T1, DNA topoisomerase 1 (Homo sapiens); assay: Inhibition of human recombinant topoisomerase 1 in human HCT116 cells assessed as DNA-protein cross linking at 1 uM incubated for 1 hr followed by compound washout measured after 1 hr; assay type: cell-based; details: HCT-116; how it was run: as §4
[15] = Resistance ratio of GI50 for vinblastine-resistant human KBV1 cells to GI50 for human KB 3.1 cells; assay type: functional
[16] = Cytotoxicity against human KB 3.1 cells after 72 hrs by MTT assay; assay type: functional; details: KB 3-1, 72 h; how it was run: as §3
[17] = Cytotoxicity against human H460 cells after 72 hrs by MTT assay; assay type: functional; details: NCI-H460, 72 h; how it was run: as §3
[18] = biological target: T1, DNA topoisomerase 1 (Homo sapiens); assay: Inhibition of human recombinant topoisomerase 1 in human HCT116 cells assessed as reversal of topoisomerase 1-DNA cleavage complex stabilization at 1 uM incubated for 1 hr followed by compound washout measured after 24 hrs by DNA immunoblotting analysis; assay type: cell-based; details: HCT-116
How it was run: (§5)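 10^6 HCT116 cells were treated with 1 μM for 1 h, and for reversal were held in drug-free medium for the set times. Cells were lysed with DNAzol and genomic DNA was isolated and sonicated. Serial dilutions were slot-blotted onto membranes and Top1–DNA complexes detected with the C21 anti-Top1 monoclonal antibody by immunoblotting (ICE method).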

HCT-116 [19] = assay: Cell cycle arrest in human HCT116 cells assessed as accumulation at S phase at 1 uM incubated for 1 hr followed by compound washout measured after 3 hrs by propidium iodide staining-based FACS analysis; assay type: functional; how it was run: as §1
HCT-116 [20] = assay: Cytotoxicity against human HCT116 cells transfected with Top1-siRNA after 72 hrs by MTT assay; assay type: functional; details: HCT-116, 72 h; how it was run: as §3
DU-145 [21] = assay: Cytotoxicity against human DU145 cells after 72 hrs by MTT assay; assay type: functional; details: DU-145, 72 h; how it was run: as §3
HCT-116 [22] = assay: Resistance ratio of GI50 for human HCT116 cells transfected with Top1-siRNA to GI50 for human HCT116 cells; assay type: functional; how it was run: as §2
[23] = Cytotoxicity against human mitoxantrone-resistant H460 cells after 72 hrs by MTT assay; assay type: functional; details: NCI-H460, 72 h; how it was run: as §3
[24] = biological target: T1, DNA topoisomerase 1 (Homo sapiens); assay: Inhibition of human recombinant topoisomerase 1 in human HCT116 cells assessed as stabilization of topoisomerase 1-DNA cleavage complex at 1 uM after 1 hr by DNA immunoblotting analysis; assay type: cell-based; details: HCT-116; how it was run: as §5
DU-145 [25] = assay: Resistance ratio of GI50 for human RC0.1 cells to GI50 for human DU145 cells; assay type: functional; how it was run: as §2
[26] = biological target: T1, DNA topoisomerase 1 (Homo sapiens); assay: Inhibition of human recombinant topoisomerase 1 in human HCT116 cells assessed as reversal of topoisomerase 1-DNA cleavage complex stabilization at 1 uM incubated for 1 hr followed by compound washout measured up to 6 hrs by DNA immunoblotting analysis; assay type: cell-based; details: HCT-116; how it was run: as §5

Compound: O=C1c2cccnc2-c2c1c1ccc([N+](=O)[O-])cc1c(=O)n2CCCN1CCOCC1
inhibition [1]: Active

Compound: COc1cnc2c(c1)C(=O)c1c-2n(CCCN2CCOCC2)c(=O)c2cc(OC)c(OC)cc12
inhibition [1]: Active

Compound: COc1cnc2c(c1)C(=O)c1c-2n(CCCNCCO)c(=O)c2cc([N+](=O)[O-])ccc12
GI50 (DU-145 [2]): < 10 nM
GI50 (UACC-62): < 10 nM
GI50 (OVCAR-3): 35 nM
GI50 (SN12C): < 10 nM
GI50 (HOP-62): < 10 nM
GI50 (HCT-116 [3]): < 10 nM
inhibition [4]: Active
GI50 (MCF7): < 10 nM
GI50 (SF-539): 14 nM

Compound: COc1cnc2c(c1)C(=O)c1c-2n(CCCN2CCOCC2)c(=O)c2cc([N+](=O)[O-])ccc12
Activity (HCT-116 [5]): 37.6%
Activity (HCT-116 [6]): Active
Activity (HCT-116 [7]): Active
Activity (HCT-116 [8]): Active
RatioGI50 [9]: 5.25
GI50 (HCT-116 [10]): 126 nM
inhibition [11]: Active
GI50 [12]: 417 nM
GI50 [13]: 1050 nM
inhibition [14]: Active
RatioGI50 [15]: 0.74
GI50 [16]: 562 nM
GI50 [17]: 33.9 nM
inhibition [18]: Active
Activity (HCT-116 [19]): Active
GI50 (HCT-116 [20]): 112 nM
inhibition [1]: Active
GI50 (DU-145 [21]): 141 nM
RatioGI50 (HCT-116 [22]): 0.89
GI50 [23]: 178 nM
inhibition [24]: Active
RatioGI50 (DU-145 [25]): 7.41
inhibition [26]: Active

Continued, in another order:

inhibition [1]: Active
Compound: COc1cnc2c(c1)C(=O)c1c-2n(CCCN(C)C)c(=O)c2cc([N+](=O)[O-])ccc12

inhibition [4]: Active
Compound: COc1cnc2c(c1)C(=O)c1c-2n(CCCN)c(=O)c2cc([N+](=O)[O-])ccc12
GI50 (DU-145 [2]): 35 nM
GI50 (UACC-62): 24 nM
GI50 (OVCAR-3): 98 nM
GI50 (SN12C): 40 nM
GI50 (HOP-62): 19 nM
GI50 (HCT-116 [3]): 36 nM
GI50 (MCF7): < 10 nM
GI50 (SF-539): 73 nM

inhibition [1]: Active
Compound: COc1cnc2c(c1)C(=O)c1c-2n(CCCN(C)C)c(=O)c2cc(OC)c(OC)cc12
